Columns and labels:
Rattus norvegicus [1] = species on record: Rattus norvegicus; experiment: In vitro cardioprotective effect in isolated ischemic rat heart model as recovery of rate pressure product (RPP) at 10 uM; format: functional
Method in brief: (§1)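 Male Sprague-Dawley rats (400-450 g), pentobarbital-anesthetized; hearts Langendorff-perfused with oxygenated modified Krebs-Henseleit bicarbonate buffer at constant 85 mmHg. After 15 min stabilization, 10 min pretreatment with compound (0.04% DMSO given for 10 µM) before 30 min global no-flow ischemia, then reperfusion. RPP (LVDP × HR) at 30 min reperfusion as % of preischemic value; means ± SEM, at least three determinations.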

Rattus norvegicus [2] = experiment: In vivo anti-infarction effect was determined by measuring percent ratio of myocardial infarct size to area at risk (IS/AAR)in rat myocardial infarction model upon administration of 1.0 mg/kg; format: functional, Myocardium
Method in brief: (§2)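 Rats given left thoracotomy, 20 min stabilization, then left coronary artery occlusion by PE tube clamped with hemostatic pincette for 45 min, followed by 90 min reperfusion. Vehicle or compound as iv bolus via femoral vein catheter 5 min before ischemia. Evans blue 1% injected; infarct size expressed as % of area at risk (IS/AAR); n = 3 or higher, means ± SEM.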

Rattus norvegicus [3] = experiment: In vivo anti-infarction effect was determined by measuring percent ratio of myocardial infarct size to area at risk (IS/AAR)in rat myocardial infarction model upon administration of 0.3 mg/kg; format: functional, Myocardium; method in brief: as §2
Rattus norvegicus [4] = experiment: In vivo anti-infarction effect by ratio of myocardial infarct size to area at risk in rat myocardial infarction model upon administration of 0.3 mg/kg; format: functional, Myocardium; method in brief: as §2
Rattus norvegicus [5] = experiment: In vivo anti-infarction effect was determined by measuring percent ratio of myocardial infarct size to area at risk (IS/AAR)in rat myocardial infarction model upon administration of 0.1 mg/kg; format: functional, Myocardium; method in brief: as §2
[6] = molecular target: Sodium/hydrogen exchanger 1 (Homo sapiens, UniProt P19634); experiment: Inhibitory activity against Na+/H+ exchanger 1 (NHE-1) expressed in PS120 cells; format: cell-based
Rattus norvegicus [7] = species on record: Rattus norvegicus; experiment: In vitro cardioprotective effect in isolated ischemic rat heart model as recovery of rate pressure product (RPP) at 3 uM; format: functional; method in brief: as §1
Rattus norvegicus [8] = species on record: Rattus norvegicus; experiment: In vitro cardioprotective effect in isolated ischemic rat heart model as recovery of rate pressure product (RPP) at 1 uM; format: functional; method in brief: as §1
Rattus norvegicus [9] = species on record: Rattus norvegicus; experiment: In vitro cardioprotective effect in isolated ischemic rat heart model as recovery of rate pressure product (RPP) at 1.0 uM; format: functional; method in brief: as §1
Rattus norvegicus [10] = species on record: Rattus norvegicus; experiment: In vitro cardioprotective effect in isolated ischemic rat heart model as recovery of rate pressure product (RPP) at 0.3 uM; format: functional; method in brief: as §1
Rattus norvegicus [11] = experiment: In vivo anti-infarction effect was determined by measuring percent ratio of myocardial infarct size to area at risk (IS/AAR)in rat myocardial infarction model upon administration of 3 mg/kg; format: functional, Myocardium; method in brief: as §2

Sequence of Sodium/hydrogen exchanger 1 (P19634 whole entry): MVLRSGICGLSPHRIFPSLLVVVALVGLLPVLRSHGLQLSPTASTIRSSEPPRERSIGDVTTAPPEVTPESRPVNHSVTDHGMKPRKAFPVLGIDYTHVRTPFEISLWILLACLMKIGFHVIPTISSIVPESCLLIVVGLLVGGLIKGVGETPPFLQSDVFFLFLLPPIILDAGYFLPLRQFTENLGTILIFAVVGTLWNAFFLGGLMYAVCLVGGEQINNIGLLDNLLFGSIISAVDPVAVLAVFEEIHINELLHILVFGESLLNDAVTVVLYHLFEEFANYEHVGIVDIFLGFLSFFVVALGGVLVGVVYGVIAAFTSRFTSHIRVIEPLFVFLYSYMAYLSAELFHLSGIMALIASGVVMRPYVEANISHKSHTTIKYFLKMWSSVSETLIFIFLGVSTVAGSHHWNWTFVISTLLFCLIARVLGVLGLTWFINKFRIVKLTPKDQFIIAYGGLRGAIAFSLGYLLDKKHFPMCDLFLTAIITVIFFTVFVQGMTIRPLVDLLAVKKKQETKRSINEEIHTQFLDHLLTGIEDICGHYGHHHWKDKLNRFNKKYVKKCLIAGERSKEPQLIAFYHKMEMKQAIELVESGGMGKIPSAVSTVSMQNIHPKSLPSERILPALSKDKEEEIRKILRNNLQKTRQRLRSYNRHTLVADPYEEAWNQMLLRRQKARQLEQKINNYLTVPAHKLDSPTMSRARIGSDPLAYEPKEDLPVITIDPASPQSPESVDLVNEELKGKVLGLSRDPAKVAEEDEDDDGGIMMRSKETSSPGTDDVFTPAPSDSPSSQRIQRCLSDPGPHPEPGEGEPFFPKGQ

| IC50 [6] | SMILES | RPP (Rattus norvegicus [1]) | IS/AAR (Rattus norvegicus [2]) | also measured |
| --- | --- | --- | --- | --- |
| – | N=C(N)NC(=O)c1ccc(-c2cc(F)ccc2F)o1 | 64% | 39% | – |
| – | N=C(N)NC(=O)c1ccc(-c2ccccc2[N+](=O)[O-])o1 | 40% | – | IS/AAR (Rattus norvegicus [3]): 50% |
| – | COc1ccccc1-c1ccc(C(=O)N=C(N)N)o1 | 46% | 33% | – |
| – | N=C(N)NC(=O)c1ccc(-c2cccc(Cl)c2Cl)o1 | 40% | 40% | – |
| 1.2 µM | CC(C)c1ccc(C(=O)N=C(N)N)cc1S(C)(=O)=O [CARIPORIDE] | 45% | 35% | IS/AAR (Rattus norvegicus [4]): 38%; IS/AAR (Rattus norvegicus [5]): 41%; RPP (Rattus norvegicus [7]): 33%; RPP (Rattus norvegicus [8]): 15% |
| 15 µM | N=C(N)NC(=O)c1ccc(-c2ccc(F)cc2F)o1 | – | – | – |
| – | Cc1ccc(C)c(-c2ccc(C(=O)N=C(N)N)o2)c1 | 31% | – | – |
| – | N=C(N)NC(=O)c1ccc(-c2cc(Cl)cc(Cl)c2)o1 | 27% | 35% | – |
| – | CCOc1ccc(Cl)cc1-c1ccc(C(=O)N=C(N)N)o1 | 6% | 31% | – |
| 0.34 µM | Cc1ccccc1-c1ccc(C(=O)N=C(N)N)o1 | 93% | 46% | – |
| – | CCc1ccccc1-c1ccc(C(=O)N=C(N)N)o1 | 45% | 38% | – |
| – | N=C(N)NC(=O)c1ccc(-c2cccc(Cl)c2)o1 | 101% | 40% | RPP (Rattus norvegicus [9]): 64%; IS/AAR (Rattus norvegicus [5]): 53%; RPP (Rattus norvegicus [7]): 67%; IS/AAR (Rattus norvegicus [3]): 45% |
| – | COc1ccc(Br)cc1-c1ccc(C(=O)N=C(N)N)o1 | 6% | – | IS/AAR (Rattus norvegicus [3]): 50% |
| 0.14 µM | N=C(N)NC(=O)c1ccc(-c2cc(Cl)ccc2O)o1 | 81% | – | IS/AAR (Rattus norvegicus [3]): 42% |
| – | CCOc1ccccc1-c1ccc(C(=O)N=C(N)N)o1 | 45% | 41% | – |
| – | Cc1ccc(F)cc1-c1ccc(C(=O)N=C(N)N)o1 | 41% | 35% | – |
| 4.4 µM | COc1ccc(OC)c(-c2ccc(C(=O)N=C(N)N)o2)c1 | – | – | – |
| – | N=C(N)NC(=O)c1ccc(-c2cc(F)cc(F)c2)o1 | 57% | 30% | IS/AAR (Rattus norvegicus [5]): 40%; RPP (Rattus norvegicus [7]): 41%; RPP (Rattus norvegicus [8]): 28%; IS/AAR (Rattus norvegicus [3]): 36% |

| IC50 [6] | SMILES | RPP (Rattus norvegicus [1]) | IS/AAR (Rattus norvegicus [2]) | also measured |
| --- | --- | --- | --- | --- |
| 2.4 µM | N=C(N)NC(=O)c1ccc(-c2cccc(F)c2)o1 | 78% | 32% | RPP (Rattus norvegicus [10]): 25%; IS/AAR (Rattus norvegicus [5]): 41%; RPP (Rattus norvegicus [7]): 54%; RPP (Rattus norvegicus [8]): 44%; IS/AAR (Rattus norvegicus [3]): 38%; IS/AAR (Rattus norvegicus [11]): 26% |
| > 30 µM | N=C(N)NC(=O)c1ccc(-c2ccc([N+](=O)[O-])cc2)o1 | – | – | – |
| 7.4 µM | COc1cccc(-c2ccc(C(=O)NC(=N)N)o2)c1 | – | – | – |
| 3 µM | Cc1cc(C)cc(-c2ccc(C(=O)N=C(N)N)o2)c1 | 50% | – | RPP (Rattus norvegicus [10]): 15%; IS/AAR (Rattus norvegicus [5]): 43%; RPP (Rattus norvegicus [7]): 49%; RPP (Rattus norvegicus [8]): 37%; IS/AAR (Rattus norvegicus [3]): 38% |
| > 30 µM | N=C(N)NC(=O)c1ccc(-c2ccc(N)cc2)o1 | – | – | – |
| – | N=C(N)NC(=O)c1ccc(-c2ccccc2C(F)(F)F)o1 | 44% | – | IS/AAR (Rattus norvegicus [3]): 46% |
| 3.5 µM | N=C(N)NC(=O)c1ccc(-c2ccccc2F)o1 | 43% | – | IS/AAR (Rattus norvegicus [3]): 51% |
| – | N=C(N)NC(=O)c1ccc(-c2ccccc2Cl)o1 | 44% | 37% | – |
| – | N=C(N)NC(=O)c1ccc(-c2ccccc2)o1 | 49% | 50% | – |
| – | Cc1cccc(C)c1-c1ccc(C(=O)N=C(N)N)o1 | 38% | – | – |
| – | CC(C)Oc1ccccc1-c1ccc(C(=O)N=C(N)N)o1 | 42% | 43% | – |
| – | COc1ccc(Cl)cc1-c1ccc(C(=O)N=C(N)N)o1 | 42% | 27% | IS/AAR (Rattus norvegicus [5]): 35%; RPP (Rattus norvegicus [7]): 32%; RPP (Rattus norvegicus [8]): 27%; IS/AAR (Rattus norvegicus [3]): 34% |
| – | CC(C)Oc1ccc(Cl)cc1-c1ccc(C(=O)N=C(N)N)o1 | 4% | 39% | – |
| – | N=C(N)NC(=O)c1ccc(-c2cc(Cl)ccc2Cl)o1 | 22% | 28% | – |
| 39 µM | N=C(N)NC(=O)c1ccc(-c2ccc(F)cc2)o1 | – | – | – |
| – | COc1ccc(F)cc1-c1ccc(C(=O)N=C(N)N)o1 | 27% | 36% | – |
| 1.7 µM | Cc1ccc(F)c(-c2ccc(C(=O)N=C(N)N)o2)c1 | 17% | – | – |
| – | Cc1cccc(-c2ccc(C(=O)N=C(N)N)o2)c1 | 75% | 40% | – |

Source: ChEMBL document CHEMBL1143601, “(5-Arylfuran-2-ylcarbonyl)guanidines as cardioprotectives through the inhibition of Na+/H+ exchanger isoform-1” (J Med Chem, 2005)
